The text below walks through data of article PMC4691888 (Genes & Development, 2015).

For series [1], the target named is T1, human NRMT1 (Homo sapiens, UniProt Q9BV86).
T1 sequence (Q9BV86 1-223): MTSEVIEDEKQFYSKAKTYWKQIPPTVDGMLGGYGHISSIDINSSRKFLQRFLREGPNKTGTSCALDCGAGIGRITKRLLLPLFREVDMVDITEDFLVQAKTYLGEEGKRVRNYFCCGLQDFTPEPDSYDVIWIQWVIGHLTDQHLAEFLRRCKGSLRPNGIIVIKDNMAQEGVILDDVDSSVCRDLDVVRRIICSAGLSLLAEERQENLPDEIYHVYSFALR
The series is described as follows: MALDI-TOF MS-based methylation assay of native and mutant CENP-A. The series is classed as biochemical. The following applies: 5 h incubation, CENP-A (1-9) peptides. The procedure, abridged: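 Recombinant His-tagged human NRMT1, expressed in E. coli and purified, incubated 5 h with native or mutant CENP-A peptides. Methylated products detected by MALDI-TOF mass spectrometry. Abundance of each methylation state scored semi-quantitatively (full or half abundance levels); products not detected are recorded as ND.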

Series [2] has as its target T1, human NRMT1. Put plainly: Thermofluor shift assay. As to conditions: CENP-A (1-9) peptides, 360 μM; 1 mg/mL NRMT1, 180 μM SAH, pH 8.0. The series is classed as binding. In general terms: Differential scanning fluorimetry follows unfolding on heating by fluorescence.
The target in series [3] is human NRMT1 (human) (UniProt Q9BV86). The series is described as follows: thermofluor shift assay.
Series [4] deals with T1, human NRMT1. The following applies: ref Okada et al. 2007; Tooley et al. 2010; Bailey et al. 2013; cited from earlier work.
For series [5], the target named is T1, human NRMT1. The series is described as follows: Histone peptide methylation profiling by NRMT1. The format is biochemical. As to conditions: nine-residue N-terminal histone peptides; MALDI-TOF MS. The procedure, abridged:
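Wild-type human NRMT1, produced recombinantly in E. coli and purified as a His-tagged protein, incubated with native or mutant peptide substrates for 5 h. Methylated products detected by MALDI-TOF MS and scored semi-quantitatively by relative abundance of each methylation state (full or half abundance), with not-detected products recorded as ND.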

Series [6] deals with T2, human NRMT1 (human, UniProt Q9BV86 1-223).
T2 sequence (looked up): T1 sequence (Q9BV86 1-223)
Put plainly: thermofluor shift assay.

For series [7], the target named is T2, human NRMT1. Put plainly: ITC. (In general: ITC needs no label: the signal is the heat of the interaction.)
The target in series [8] is T3, human NRMT1 D180N (human, UniProt Q9BV86 1-223, D180N).
T3 sequence: T1 sequence (Q9BV86 1-223) with D180N
Put plainly: cell-based or functional assay.

Residue numbers refer to the chain shown, from its start. No end group written: not given here. Me2 = α-N-dimethylated N-terminal residue

On to (G1S)PRRRSRKP, for which, in series [1], the “methylation capacity / state preference, in words” value was “α-N-monomethylation being the major product form”. Moreover, the “Tm increase (stabilization) compared with NRMT1-SAH binary complex” value in series [2] is 3 °C.
In the same order, the values of (G1A)PRRRSRKP are “full state” and 1.5 °C.
Consider (G1P)PRRRSRKP, for which the “methylation capacity / state preference, in words” value in series [1] is given as “full state”. Moreover, the “Tm increase (stabilization) compared with NRMT1-SAH binary complex” value in series [2] worked out at 5.5 °C.
For α-N-monomethylated CENP-A peptide, the Tm of the NRMT1–CENP-A complex in series [3] was found to be 49 °C.
Consider “myosin light chain 3: reported NRMT1 substrate protein”, for which, in series [4], the “reported NRMT1 substrate, in words” value is “reported NRMT1 substrates”.
With α-N-trimethylated CENP-A peptide, the Tm of the NRMT1–CENP-A complex in series [3] came out at 50 °C.
In the case of PPKTSGKAA [DmH2B (fruit fly)], the “methylation by NRMT1, in words” value in series [5] was “dimethylation”.

B1: kelch-like protein 31: reported NRMT1 substrate protein (protein, UniProt Q9H511 2-634, looked up)
Kelch-like protein 31: APKKKIVKKNKGDINEMTIIVEDSPLNKLNALNGLLEGGNGLSCISSELTDASYGPNLLEGLSKMRQENFLCDLVIGTKTKSFDVHKSVMASCSEYFYNILKKDPSIQRVDLNDISPLGLATVIAYAYTGKLTLSLYTIGSIISAAVYLQIHTLVKMCSDFLIREMSVENCMYVVNIAETYSLKNAKAAAQKFIRDNFLEFAESDQFMKLTFEQINELLIDDDLQLPSEIVAFQIAMKWLEFDQKRVKYAADLLSNIRFGTISAQDLVNYVQSVPRMMQDADCHRLLVDAMNYHLLPYHQNTLQSRRTRIRGGCRVLVTVGGRPGLTEKSLSRDILYRDPENGWSKLTEMPAKSFNQCVAVMDGFLYVAGGEDQNDARNQAKHAVSNFCRYDPRFNTWIHLASMNQKRTHFSLSVFNGLVYAAGGRNAEGSLASLECYVPSTNQWQPKTPLEVARCCHASAVADGRVLVTGGYIANAYSRSVCAYDPASDSWQELPNLSTPRGWHCAVTLSDRVYVMGGSQLGPRGERVDVLTVECYSPATGQWSYAAPLQVGVSTAGVSALHGRAYLVGGWNEGEKKYKKCIQCFSPELNEWTEDDELPEATVGVSCCTLSMPNNVTRESRASSVSSVPVSI
With B1, in series [4], the “reported NRMT1 substrate, in words” value was “reported NRMT1 substrates”.

B2: retinoblastoma protein: reported NRMT1 substrate protein (protein, UniProt P06400 2-928, looked up)
Retinoblastoma-associated …: PPKTPRKTAATAAAAAAEPPAPPPPPPPEEDPEQDSGPEDLPLVRLEFEETEEPDFTALCQKLKIPDHVRERAWLTWEKVSSVDGVLGGYIQKKKELWGICIFIAAVDLDEMSFTFTELQKNIEISVHKFFNLLKEIDTSTKVDNAMSRLLKKYDVLFALFSKLERTCELIYLTQPSSSISTEINSALVLKVSWITFLLAKGEVLQMEDDLVISFQLMLCVLDYFIKLSPPMLLKEPYKTAVIPINGSPRTPRRGQNRSARIAKQLENDTRIIEVLCKEHECNIDEVKNVYFKNFIPFMNSLGLVTSNGLPEVENLSKRYEEIYLKNKDLDARLFLDHDKTLQTDSIDSFETQRTPRKSNLDEEVNVIPPHTPVRTVMNTIQQLMMILNSASDQPSENLISYFNNCTVNPKESILKRVKDIGYIFKEKFAKAVGQGCVEIGSQRYKLGVRLYYRVMESMLKSEEERLSIQNFSKLLNDNIFHMSLLACALEVVMATYSRSTSQNLDSGTDLSFPWILNVLNLKAFDFYKVIESFIKAEGNLTREMIKHLERCEHRIMESLAWLSDSPLFDLIKQSKDREGPTDHLESACPLNLPLQNNHTAADMYLSPVRSPKKKGSTTRVNSTANAETQATSAFQTQKPLKSTSLSLFYKKVYRLAYLRLNTLCERLLSEHPELEHIIWTLFQHTLQNEYELMRDRHLDQIMMCSMYGICKVKNIDLKFKIIVTAYKDLPHAVQETFKRVLIKEEEYDSIIVFYNSVFMQRLKTNILQYASTRPPTLSPIPHIPRSPYKFPSSPLRIPGGNIYISPLKSPYKISEGLPTPTKMTPRSRILVSIGESFGTSEKFQKINQMVCNSDRVLKRSAEGSNPPKPLKKLRFDIEGSDEADGSKHLPGESKFQQKLAEMTSTRTRMQKQKMNDSMDTSNKEEK
Regarding B2, the “reported NRMT1 substrate, in words” value in series [4] was “reported NRMT1 substrates”.
Usually Kd stands for a measure of binding affinity in units of concentration. For the molecule Me2-GPRRRSRKP [α-N-dimethylated CENP-A (1–9) peptide], the “Tm of the NRMT1–CENP-A complex” value in series [6] was determined as 52.5 °C. In series [7], this molecule registered a Kd of 0.39 µM and a dH of -49.4 kJ/mol.

B3: myosin light chain 2: reported NRMT1 substrate protein (protein, UniProt P10916 2-166, looked up)
Myosin regulatory light chain …: APKKAKKRAGGANSNVFSMFEQTQIQEFKEAFTIMDQNRDGFIDKNDLRDTFAALGRVNVKNEEIDEMIKEAPGPINFTVFLTMFGEKLKGADPEETILNAFKVFDPEGKGVLKADYVREMLTTQAERFSKEEVDQMFAAFPPDVTGNLDYKNLVHIITHGEEKD
On to B3, for which the “reported NRMT1 substrate, in words” value in series [4] is recorded as “reported NRMT1 substrates”.
For the molecule GPRRRSRKP [CENP-A (1–9) peptide, unmodified], the “in vitro methylation assay of CENP-A, drop of activity against wild-type enzyme” value in series [8] was around 4 fold.

B4: regulator of chromosome condensation 1 (RCC1): reported NRMT1 substrate protein (protein, UniProt P18754 2-421, looked up)
Regulator of chromosome …: SPKRIAKRRSPPADAIPKSKKVKVSHRSHSTEPGLVLTLGQGDVGQLGLGENVMERKKPALVSIPEDVVQAEAGGMHTVCLSKSGQVYSFGCNDEGALGRDTSVEGSEMVPGKVELQEKVVQVSAGDSHTAALTDDGRVFLWGSFRDNNGVIGLLEPMKKSMVPVQVQLDVPVVKVASGNDHLVMLTADGDLYTLGCGEQGQLGRVPELFANRGGRQGLERLLVPKCVMLKSRGSRGHVRFQDAFCGAYFTFAISHEGHVYGFGLSNYHQLGTPGTESCFIPQNLTSFKNSTKSWVGFSGGQHHTVCMDSEGKAYSLGRAEYGRLGLGEGAEEKSIPTLISRLPAVSSVACGASVGYAVTKDGRVFAWGMGTNYQLGTGQDEDAWSPVEMMGKQLENRVVLSVSSGGQHTVLLVKDKEQS
With B4, the “reported NRMT1 substrate, in words” value in series [4] is reported as “reported NRMT1 substrates”.

B5: CENP-B: reported NRMT1 substrate protein (protein, UniProt P07199 2-599, looked up)
Major centromere autoantigen B: GPKRRQLTFREKSRIIQEVEENPDLRKGEIARRFNIPPSTLSTILKNKRAILASERKYGVASTCRKTNKLSPYDKLEGLLIAWFQQIRAAGLPVKGIILKEKALRIAEELGMDDFTASNGWLDRFRRRHGVVSCSGVARARARNAAPRTPAAPASPAAVPSEGSGGSTTGWRAREEQPPSVAEGYASQDVFSATETSLWYDFLPDQAAGLCGGDGRPRQATQRLSVLLCANADGSEKLPPLVAGKSAKPRAGQAGLPCDYTANSKGGVTTQALAKYLKALDTRMAAESRRVLLLAGRLAAQSLDTSGLRHVQLAFFPPGTVHPLERGVVQQVKGHYRQAMLLKAMAALEGQDPSGLQLGLTEALHFVAAAWQAVEPSDIAACFREAGFGGGPNATITTSLKSEGEEEEEEEEEEEEEEGEGEEEEEEGEEEEEEGGEGEELGEEEEVEEEGDVDSDEEEEEDEESSSEGLEAEDWAQGVVEAGGSFGAYGAQEEAQCPTLHFLEGGEDSDSDSEEEDDEEEDDEDEDDDDDEEDGDEVPVPSFGEAMAYFAMVKRYLTSFPIDDRVQSHILHLEHDLVHVTRKNHARQAGVRGLGHQS
For the molecule B5, in series [4], the “reported NRMT1 substrate, in words” value is recorded as “reported NRMT1 substrates”.
